From PMC6466550 (ACS Medicinal Chemistry Letters, 2019)

System: FOPFlash reporter
Assay: Wnt reporter assay, FOPFlash negative control
Format: cell-based
Details: 293T cells, 50 mM LiCl, 24 h, luciferase
Method in brief: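 293T cells transfected with the FOPFlash plasmid, whose TCF/LEF binding sites are mutated. This plasmid served as a negative control for the TOPFlash reporter, which carries eight TCF/LEF binding-site repeats. Wnt signalling was activated with the GSK3beta inhibitor LiCl. Cells were exposed to increasing concentrations of test compound, and reporter activity was then measured.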

CCOC(=O)c1ccc(NS(=O)(=O)c2ccc(Br)cc2)cc1 [Compound 17]
Effect on activity of FOP reporter: failed to prevent
